Key:
Type in all cases: functional
OVCAR-8 [1] = assay: Growth inhibition of human OVCAR-8 cells incubated for 48 hrs by sulforhodamine B assay; details: for CC50: read-out: LC50 (the source's name)
Summary of the method: (§1)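 NCI DTP 60-line human tumour panel. Dose-response curves were run only for ligands active in the initial 10 µM screen. GI50 (concentration giving 50% of maximal inhibition of proliferation) and TGI (concentration giving total growth inhibition) were derived from these curves.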

786-0 = assay: Growth inhibition of human 786-0 cells assessed as cell growth at 1 uM incubated for 48 hrs by sulforhodamine B assay relative to control; details: read-out: Activity
Summary of the method: (§2)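 NCI Developmental Therapeutics Program NCI60 panel. Compounds that were active in the 10 µM one-dose screen went on to dose–response testing. Growth at each concentration is expressed relative to untreated control (100%). GI50 (concentration giving 50% of maximal inhibition of proliferation) and TGI (concentration giving total growth inhibition) were derived from the curves.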

SK-MEL-28 = assay: Growth inhibition of human SK-MEL-28 cells assessed as cell growth at 100 uM incubated for 48 hrs by sulforhodamine B assay relative to control; details: read-out: Activity
NCI-H522 [2] = assay: Growth inhibition of human NCI-H522 cells assessed as cell growth at 0.01 uM incubated for 48 hrs by sulforhodamine B assay relative to control; details: read-out: Activity
HT-29 [3] = assay: Growth inhibition of human HT-29 cells assessed as cell growth at 1 uM incubated for 48 hrs by sulforhodamine B assay relative to control; details: read-out: Activity
SF-268 [4] = assay: Growth inhibition of human SF-268 cells incubated for 48 hrs by sulforhodamine B assay; summary of the method: as §1
HCT-116 [5] = assay: Growth inhibition of human HCT-116 cells assessed as cell growth at 0.01 uM incubated for 48 hrs by sulforhodamine B assay relative to control; details: read-out: Activity
Hs-578T = assay: Growth inhibition of human Hs-578T cells assessed as cell growth at 100 uM incubated for 48 hrs by sulforhodamine B assay relative to control; details: read-out: Activity
MCF7 [6] = assay: Growth inhibition of human MCF7 cells assessed as cell growth at 1 uM incubated for 48 hrs by sulforhodamine B assay relative to control; details: read-out: Activity
NCI-H522 [7] = assay: Growth inhibition of human NCI-H522 cells assessed as cell growth at 1 uM incubated for 48 hrs by sulforhodamine B assay relative to control; details: read-out: Activity
CAKI-1 [8] = assay: Growth inhibition of human CAKI-1 cells assessed as cell growth at 0.1 uM incubated for 48 hrs by sulforhodamine B assay relative to control; details: read-out: Activity; summary of the method: as §2
TK-10 = assay: Growth inhibition of human TK-10 cells assessed as cell growth at 0.01 uM incubated for 48 hrs by sulforhodamine B assay relative to control; details: read-out: Activity
SF-539 = assay: Growth inhibition of human SF-539 cells assessed as cell growth at 100 uM incubated for 48 hrs by sulforhodamine B assay relative to control; details: read-out: Activity
HOP-92 = assay: Growth inhibition of human HOP-92 cells incubated for 48 hrs by sulforhodamine B assay
Summary of the method: (§3)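 NCI60 panel at the NCI Developmental Therapeutics Program. Only compounds active in the 10 µM screen went to dose-response testing. GI50, the concentration giving 50% of maximal inhibition of proliferation, and TGI, the concentration giving total growth inhibition, were derived from the dose-response curves.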

CAKI-1 [9] = assay: Growth inhibition of human CAKI-1 cells incubated for 48 hrs by sulforhodamine B assay; details: for CC50: read-out: LC50 (the source's name); summary of the method: as §2
HCC 2998 = assay: Growth inhibition of human HCC 2998 cells incubated for 48 hrs by sulforhodamine B assay; details: for CC50: read-out: LC50 (the source's name)
NCI-H23 = assay: Growth inhibition of human NCI-H23 cells assessed as cell growth at 100 uM incubated for 48 hrs by sulforhodamine B assay relative to control; details: read-out: Activity
MOLT-4 [10] = assay: Growth inhibition of human MOLT-4 cells assessed as cell growth at 1 uM incubated for 48 hrs by sulforhodamine B assay relative to control; details: read-out: Activity
NCI-H522 [11] = assay: Growth inhibition of human NCI-H522 cells incubated for 48 hrs by sulforhodamine B assay; summary of the method: as §3
MOLT-4 [12] = assay: Growth inhibition of human MOLT-4 cells incubated for 48 hrs by sulforhodamine B assay; details: for CC50: read-out: LC50 (the source's name); summary of the method: as §3
NCI/ADR-RES = assay: Growth inhibition of human NCI/ADR-RES cells incubated for 48 hrs by sulforhodamine B assay; details: for CC50: read-out: LC50 (the source's name); summary of the method: as §3
UO-31 = assay: Growth inhibition of human UO-31 cells assessed as cell growth at 1 uM incubated for 48 hrs by sulforhodamine B assay relative to control; details: read-out: Activity
HCT-15 = assay: Growth inhibition of human HCT-15 cells incubated for 48 hrs by sulforhodamine B assay; summary of the method: as §3
HOP-62 = assay: Growth inhibition of human HOP-62 cells assessed as cell growth at 1 uM incubated for 48 hrs by sulforhodamine B assay relative to control; details: read-out: Activity
KM12 = assay: Growth inhibition of human KM12 cells assessed as cell growth at 0.1 uM incubated for 48 hrs by sulforhodamine B assay relative to control; details: read-out: Activity
OVCAR-8 [13] = assay: Growth inhibition of human OVCAR-8 cells assessed as cell growth at 1 uM incubated for 48 hrs by sulforhodamine B assay relative to control; details: read-out: Activity
SNB-19 = assay: Growth inhibition of human SNB-19 cells assessed as cell growth at 0.01 uM incubated for 48 hrs by sulforhodamine B assay relative to control; details: read-out: Activity
SF-268 [14] = assay: Growth inhibition of human SF-268 cells assessed as cell growth at 0.01 uM incubated for 48 hrs by sulforhodamine B assay relative to control; details: read-out: Activity
IGROV-1 = assay: Growth inhibition of human IGROV-1 cells assessed as cell growth at 0.01 uM incubated for 48 hrs by sulforhodamine B assay relative to control; details: read-out: Activity
SW-620 = assay: Growth inhibition of human SW-620 cells incubated for 48 hrs by sulforhodamine B assay; summary of the method: as §1
HT-29 [15] = assay: Growth inhibition of human HT-29 cells assessed as cell growth at 100 uM incubated for 48 hrs by sulforhodamine B assay relative to control; details: read-out: Activity
SNB-75 = assay: Growth inhibition of human SNB-75 cells assessed as cell growth at 0.1 uM incubated for 48 hrs by sulforhodamine B assay relative to control; details: read-out: Activity
RXF 393 = assay: Growth inhibition of human RXF 393 cells incubated for 48 hrs by sulforhodamine B assay; details: for CC50: read-out: LC50 (the source's name); summary of the method: as §1
MCF7 [16] = assay: Growth inhibition of human MCF7 cells assessed as cell growth at 0.1 uM incubated for 48 hrs by sulforhodamine B assay relative to control; details: read-out: Activity
HCT-116 [17] = assay: Growth inhibition of human HCT-116 cells incubated for 48 hrs by sulforhodamine B assay; summary of the method: as §3

Nc1c(C(=O)Nc2ccccc2)sc2nc3c(cc12)CN(Cc1ccccc1)CC3
GI50 (OVCAR-8 [1]): 16.8 µM
TGI (OVCAR-8 [1]): > 100 µM
CC50 (OVCAR-8 [1]): > 100 µM
growth at 1 µM (786-0): 106%
growth at 100 µM (SK-MEL-28): 28%
growth at 0.01 µM (NCI-H522 [2]): 89%
growth at 1 µM (HT-29 [3]): 101%
GI50 (SF-268 [4]): 5.62 µM
LC50 (concentration killing 50% of cells) (SF-268 [4]): > 100 µM
TGI (SF-268 [4]): > 100 µM
growth at 0.01 µM (HCT-116 [5]): 100%
growth at 100 µM (Hs-578T): -6%
growth at 1 µM (MCF7 [6]): 82%
growth at 1 µM (NCI-H522 [7]): 91%
growth at 0.1 µM (CAKI-1 [8]): 86%
growth at 0.01 µM (TK-10): 93%
growth at 100 µM (SF-539): 11%
GI50 (HOP-92): 2.48 µM
LC50 (concentration killing 50% of the starting cells) (HOP-92): > 100 µM
TGI (HOP-92): 20.4 µM
GI50 (CAKI-1 [9]): 19.7 µM
TGI (CAKI-1 [9]): > 100 µM
CC50 (CAKI-1 [9]): > 100 µM
GI50 (HCC 2998): 76.1 µM
TGI (HCC 2998): > 100 µM
CC50 (HCC 2998): > 100 µM
growth at 100 µM (NCI-H23): 24%
growth at 1 µM (MOLT-4 [10]): 97%
GI50 (NCI-H522 [11]): 32.5 µM
LC50 (NCI-H522 [11]): > 100 µM
TGI (NCI-H522 [11]): > 100 µM
GI50 (MOLT-4 [12]): 31.3 µM
TGI (MOLT-4 [12]): > 100 µM
CC50 (MOLT-4 [12]): > 100 µM
GI50 (NCI/ADR-RES): 16.3 µM
TGI (NCI/ADR-RES): > 100 µM
CC50 (NCI/ADR-RES): > 100 µM
growth at 1 µM (UO-31): 83%
GI50 (HCT-15): 24.7 µM
LC50 (HCT-15): > 100 µM
TGI (HCT-15): > 100 µM
growth at 1 µM (HOP-62): 88%
growth at 0.1 µM (KM12): 95%
growth at 1 µM (OVCAR-8 [13]): 98%
growth at 0.01 µM (SNB-19): 93%
growth at 0.01 µM (SF-268 [14]): 91%
growth at 0.01 µM (IGROV-1): 95%
GI50 (SW-620): 20.8 µM
LC50 (concentration killing 50% of cells) (SW-620): > 100 µM
TGI (SW-620): > 100 µM
growth at 100 µM (HT-29 [15]): 8%
growth at 0.1 µM (SNB-75): 83%
GI50 (RXF 393): 3.15 µM
TGI (RXF 393): 54.2 µM
CC50 (RXF 393): > 100 µM
growth at 0.1 µM (MCF7 [16]): 86%
GI50 (HCT-116 [17]): 11 µM
LC50 (concentration killing 50% of cells) (HCT-116 [17]): > 100 µM
TGI (HCT-116 [17]): > 100 µM

CN1CCc2nc3sc(C(N)=O)c(N)c3c(-c3cccs3)c2C1
GI50 (OVCAR-8 [1]): 2.7 µM
TGI (OVCAR-8 [1]): > 100 µM
CC50 (OVCAR-8 [1]): > 100 µM
growth at 1 µM (786-0): 107%
growth at 100 µM (SK-MEL-28): -18%
growth at 0.01 µM (NCI-H522 [2]): 96%
growth at 1 µM (HT-29 [3]): 91%
GI50 (SF-268 [4]): 3.85 µM
LC50 (concentration killing 50% of cells) (SF-268 [4]): > 100 µM
TGI (SF-268 [4]): > 100 µM
growth at 0.01 µM (HCT-116 [5]): 100%
growth at 100 µM (Hs-578T): -13%
growth at 1 µM (MCF7 [6]): 111%
growth at 1 µM (NCI-H522 [7]): 86%
growth at 0.1 µM (CAKI-1 [8]): 82%
growth at 0.01 µM (TK-10): 101%
growth at 100 µM (SF-539): -39%
GI50 (HOP-92): 3.16 µM
LC50 (concentration killing 50% of the starting cells) (HOP-92): > 100 µM
TGI (HOP-92): 9.16 µM
GI50 (CAKI-1 [9]): 2.82 µM
TGI (CAKI-1 [9]): > 100 µM
CC50 (CAKI-1 [9]): > 100 µM
GI50 (HCC 2998): 3.54 µM
TGI (HCC 2998): 20.9 µM
CC50 (HCC 2998): > 100 µM
growth at 100 µM (NCI-H23): -30%
growth at 1 µM (MOLT-4 [10]): 85%
GI50 (NCI-H522 [11]): 2.91 µM
LC50 (NCI-H522 [11]): > 100 µM
TGI (NCI-H522 [11]): 17.8 µM
GI50 (MOLT-4 [12]): 2.89 µM
TGI (MOLT-4 [12]): 48.4 µM
CC50 (MOLT-4 [12]): > 100 µM
GI50 (NCI/ADR-RES): 3.69 µM
TGI (NCI/ADR-RES): 98.8 µM
CC50 (NCI/ADR-RES): > 100 µM
growth at 1 µM (UO-31): 95%
GI50 (HCT-15): 3.31 µM
LC50 (HCT-15): > 100 µM
TGI (HCT-15): > 100 µM
growth at 1 µM (HOP-62): 102%
growth at 0.1 µM (KM12): 105%
growth at 1 µM (OVCAR-8 [13]): 82%
growth at 0.01 µM (SNB-19): 103%
growth at 0.01 µM (SF-268 [14]): 106%
growth at 0.01 µM (IGROV-1): 111%
GI50 (SW-620): 4.02 µM
LC50 (concentration killing 50% of cells) (SW-620): > 100 µM
TGI (SW-620): > 100 µM
growth at 100 µM (HT-29 [15]): -1%
growth at 0.1 µM (SNB-75): 95%
GI50 (RXF 393): 1.11 µM
TGI (RXF 393): 3.63 µM
CC50 (RXF 393): > 100 µM
growth at 0.1 µM (MCF7 [16]): 107%
GI50 (HCT-116 [17]): 2.31 µM
LC50 (concentration killing 50% of cells) (HCT-116 [17]): > 100 µM
TGI (HCT-116 [17]): > 100 µM

Source: ChEMBL document CHEMBL4715736, “Identification of anticancer agents based on the thieno[2,3-b]pyridine and 1H-pyrazole molecular scaffolds” (2016)
